From ChEMBL document CHEMBL3621107, “Ring fusion strategy for synthesis and lead optimization of sulfur-substituted anthra[1,2-c][1,2,5]thiadiazole-6,11-dione derivatives as promising scaffold of antitumor agents” (Eur J Med Chem, 2015)

How the values were obtained:
[1] = tested on: SK-MEL-28; test: Cytotoxicity against human SK-MEL-28 cells assessed as cell growth at 10 uM after 48 hrs by SRB assay relative to control; assay type: functional; conditions: SK-MEL-28, 48 h, read-out: Activity
Procedure, shortened: (§1)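 First-stage NCI DTP one-dose screen against the 60 human tumour cell line panel. Compounds were tested at a single 10 μM level, and results are given as growth percentage.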

[2] = tested on: SNB-19; test: Cytotoxicity against human SNB19 cells assessed as cell growth at 10 uM after 48 hrs by SRB assay relative to control; assay type: functional; conditions: SNB-19, 48 h, read-out: Activity
Procedure, shortened: (§2)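 NCI-60 one-dose screen run by NCI DTP: each cell line exposed to a single 10 µM dose, and percentage growth recorded against untreated growth.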

[3] = tested on: Malme-3M; test: Cytotoxicity against human MALME-3M cells assessed as cell growth at 10 uM after 48 hrs by SRB assay relative to control; assay type: functional; conditions: read-out: Activity
Procedure, shortened: (§3)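 First-stage NCI-60 screen by the NCI Developmental Therapeutics Program. Each compound was tested once at a single concentration of 10 μM against the 60-cell-line panel. Growth percentage was reported for each cell line.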

[4] = tested on: NCI-H226; test: Cytotoxicity against human NCI-H226 cells assessed as cell growth at 10 uM after 48 hrs by SRB assay relative to control; assay type: functional; conditions: NCI-H226, 48 h, read-out: Activity; procedure, shortened: as §1
[5] = tested on: COLO 205; test: Cytotoxicity against human COLO205 cells assessed as cell growth at 10 uM after 48 hrs by SRB assay relative to control; assay type: functional; conditions: COLO 205, 48 h, read-out: Activity; procedure, shortened: as §3
[6] = tested on: SR; test: Cytotoxicity against human SR cells assessed as cell growth at 10 uM after 48 hrs by SRB assay relative to control; assay type: functional; conditions: read-out: Activity; procedure, shortened: as §2
[7] = tested on: UO-31; test: Cytotoxicity against human UO31 cells assessed as cell growth at 10 uM after 48 hrs by SRB assay relative to control; assay type: functional; conditions: UO-31, 48 h, read-out: Activity; procedure, shortened: as §2
[8] = tested on: NCI/ADR-RES; test: Cytotoxicity against human NCI/ADR-RES cells assessed as cell growth at 10 uM after 48 hrs by SRB assay relative to control; assay type: functional; conditions: read-out: Activity; procedure, shortened: as §1
[9] = tested on: OVCAR-8; test: Cytotoxicity against human OVCAR8 cells assessed as cell growth at 10 uM after 48 hrs by SRB assay relative to control; assay type: functional; conditions: OVCAR-8, 48 h, read-out: Activity; procedure, shortened: as §1
[10] = tested on: HL-60(TB); test: Cytotoxicity against human HL-60(TB) cells assessed as cell growth at 10 uM after 48 hrs by SRB assay relative to control; assay type: functional; conditions: HL-60, 48 h, read-out: Activity
Procedure, shortened: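 NCI Developmental Therapeutics Program 60-cell-line screen, first stage: a single dose of 10 μM against the panel, reported as percentage growth.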

[11] = tested on: SF-295; test: Cytotoxicity against human SF295 cells assessed as cell growth at 10 uM after 48 hrs by SRB assay relative to control; assay type: functional; conditions: SF-295, 48 h, read-out: Activity; procedure, shortened: as §1
[12] = tested on: TK-10; test: Cytotoxicity against human TK10 cells assessed as cell growth at 10 uM after 48 hrs by SRB assay relative to control; assay type: functional; conditions: TK-10, 48 h, read-out: Activity; procedure, shortened: as §2
[13] = tested on: MDA-MB-231; test: Cytotoxicity against human MDA-MB-231 cells assessed as cell growth at 10 uM after 48 hrs by SRB assay relative to control; assay type: functional; conditions: MDA-MB-231, 48 h, read-out: Activity; procedure, shortened: as §1
[14] = tested on: SK-MEL-2; test: Cytotoxicity against human SK-MEL-2 cells assessed as cell growth at 10 uM after 48 hrs by SRB assay relative to control; assay type: functional; conditions: SK-MEL-2, 48 h, read-out: Activity; procedure, shortened: as §1
[15] = tested on: HOP-62; test: Cytotoxicity against human HOP62 cells assessed as cell growth at 10 uM after 48 hrs by SRB assay relative to control; assay type: functional; conditions: HOP-62, 48 h, read-out: Activity; procedure, shortened: as §3
[16] = tested on: NCI-H460; test: Cytotoxicity against human NCI-H460 cells assessed as cell growth at 10 uM after 48 hrs by SRB assay relative to control; assay type: functional; conditions: NCI-H460, 48 h, read-out: Activity; procedure, shortened: as §1
[17] = tested on: KM12; test: Cytotoxicity against human KM12 cells assessed as cell growth at 10 uM after 48 hrs by SRB assay relative to control; assay type: functional; conditions: KM12, 48 h, read-out: Activity; procedure, shortened: as §3
[18] = tested on: SF-539; test: Cytotoxicity against human SF539 cells assessed as cell growth at 10 uM after 48 hrs by SRB assay relative to control; assay type: functional; conditions: SF-539, 48 h, read-out: Activity; procedure, shortened: as §1
[19] = tested on: SK-OV-3; test: Cytotoxicity against human SKOV3 cells assessed as cell growth at 10 uM after 48 hrs by SRB assay relative to control; assay type: functional; conditions: SK-OV-3, 48 h, read-out: Activity; procedure, shortened: as §1
[20] = tested on: 786-0; test: Cytotoxicity against human 786-0 cells assessed as cell growth at 10 uM after 48 hrs by SRB assay relative to control; assay type: functional; conditions: 786-0, 48 h, read-out: Activity; procedure, shortened: as §3
[21] = tested on: UACC-62; test: Cytotoxicity against human UACC62 cells assessed as cell growth at 10 uM after 48 hrs by SRB assay relative to control; assay type: functional; conditions: UACC-62, 48 h, read-out: Activity; procedure, shortened: as §2
[22] = tested on: HCT-116; test: Cytotoxicity against human HCT116 cells assessed as cell growth at 10 uM after 48 hrs by SRB assay relative to control; assay type: functional; conditions: HCT-116, 48 h, read-out: Activity; procedure, shortened: as §3
[23] = tested on: PC-3; test: Cytotoxicity against human PC3 cells after 48 hrs by SRB assay; assay type: functional, cell-based; conditions: PC-3, 48 h
Procedure, shortened: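 Second-stage NCI-60 panel run by the NCI Developmental Therapeutics Program, covering nine tumour subpanels. Five concentrations were tested: 0.01, 0.1, 1, 10 and 100 μM. Percentage growth at each level was plotted against log10 drug concentration. GI50, TGI and LC50 were read from these dose-response curves. Subpanel MID values were divided into the full-panel MID to give selectivity ratios.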

[24] = tested on: MCF7; test: Cytotoxicity against human MCF7 cells assessed as cell growth at 10 uM after 48 hrs by SRB assay relative to control; assay type: functional; conditions: MCF7, 48 h, read-out: Activity; procedure, shortened: as §3
[25] = tested on: OVCAR-5; test: Cytotoxicity against human OVCAR5 cells assessed as cell growth at 10 uM after 48 hrs by SRB assay relative to control; assay type: functional; conditions: OVCAR-5, 48 h, read-out: Activity; procedure, shortened: as §1
[26] = tested on: HCT-15; test: Cytotoxicity against human HCT15 cells assessed as cell growth at 10 uM after 48 hrs by SRB assay relative to control; assay type: functional; conditions: HCT-15, 48 h, read-out: Activity; procedure, shortened: as §3
[27] = tested on: NCI-H23; test: Cytotoxicity against human NCI-H23 cells assessed as cell growth at 10 uM after 48 hrs by SRB assay relative to control; assay type: functional; conditions: NCI-H23, 48 h, read-out: Activity; procedure, shortened: as §1
[28] = tested on: A549; test: Cytotoxicity against human A549 cells assessed as cell growth at 10 uM after 48 hrs by SRB assay relative to control; assay type: functional; conditions: A549, 48 h, read-out: Activity; procedure, shortened: as §3
[29] = tested on: UACC-257; test: Cytotoxicity against human UACC257 cells assessed as cell growth at 10 uM after 48 hrs by SRB assay relative to control; assay type: functional; conditions: UACC-257, 48 h, read-out: Activity; procedure, shortened: as §2
[30] = tested on: SN12C; test: Cytotoxicity against human SN12C cells assessed as cell growth at 10 uM after 48 hrs by SRB assay relative to control; assay type: functional; conditions: read-out: Activity; procedure, shortened: as §1

Work on `O=C1c2ccccc2C(=O)c2c1ccc1nsnc21` yielded a growth at 10 µM [1] of 15.5%, a growth at 10 µM [2] of 79% and a growth at 10 µM [3] of -71.6%. It also gave a growth at 10 µM [4] of 97.8%, a growth at 10 µM [5] of 112% and a growth at 10 µM [6] of 4.96%. The growth at 10 µM [7] was -79.3%, the growth at 10 µM [8] was -2.53% and the growth at 10 µM [9] was -10.1%. The growth at 10 µM [10] was -21.8%, the growth at 10 µM [11] was 126% and the growth at 10 µM [12] was 97%. It also gave a growth at 10 µM [13] of -17.3%, a growth at 10 µM [14] of -73.2% and a growth at 10 µM [15] of -100%. The growth at 10 µM [16] was 77.4%, the growth at 10 µM [17] was 98.6% and the growth at 10 µM [18] was -47.1%. It also gave a growth at 10 µM [19] of 101%, a growth at 10 µM [20] of -26% and a growth at 10 µM [21] of -82.3%. The growth at 10 µM [22] was -50%, the IC50 [23] was 2500 nM and the growth at 10 µM [24] was -50.7%. For the same compound, the growth at 10 µM [25] was -20.1%, the growth at 10 µM [26] was 1.48% and the growth at 10 µM [27] was 16.1%. It also gave a growth at 10 µM [28] of 104%, a growth at 10 µM [29] of -83.1% and a growth at 10 µM [30] of -73.3%.

Work on `Cc1ccccc1Sc1cc2c(c3nsnc13)C(=O)c1ccccc1C2=O` yielded a growth at 10 µM [1] of 106%, a growth at 10 µM [2] of 104% and a growth at 10 µM [3] of 96.8%. It also gave a growth at 10 µM [4] of 95.7%, a growth at 10 µM [5] of 99.2% and a growth at 10 µM [6] of 23%. For the same compound, the growth at 10 µM [7] was 62.1%, the growth at 10 µM [8] was 59.5% and the growth at 10 µM [9] was 76.3%. For the same compound, the growth at 10 µM [10] was 79.5%, the growth at 10 µM [11] was 105% and the growth at 10 µM [12] was 123%. It also gave a growth at 10 µM [13] of 60.7%, a growth at 10 µM [14] of 73.3% and a growth at 10 µM [15] of 59.5%. The growth at 10 µM [16] was 88.9%, the growth at 10 µM [17] was 103% and the growth at 10 µM [18] was 78%. For the same compound, the growth at 10 µM [19] was 93.8%, the growth at 10 µM [20] was 100% and the growth at 10 µM [21] was 90.7%. The growth at 10 µM [22] was 92.2%, the IC50 [23] was > 15000 nM and the growth at 10 µM [24] was 66.1%. The growth at 10 µM [25] was 126%, the growth at 10 µM [26] was 38.6% and the growth at 10 µM [27] was 53.2%. The growth at 10 µM [28] was 105%, the growth at 10 µM [29] was 87.3% and the growth at 10 µM [30] was 86%.
